Laboratory results taken from ChEMBL document CHEMBL1144601, “Synthesis and antiproliferative properties of N3/8-disubstituted 3,8-diazabicyclo[3.2.1]octane analogues of 3,8-bis[2-(3,4,5-trimethoxyphenyl)pyridin-4-yl]methyl-piperazine” (Eur J Med Chem, 2007).
The source made the active and inactive calls. The calls are words filed in the database; no cut-off is given here.

Legend:
CCRF-CEM = experiment: Antiproliferative activity against human CCRF-CEM cells by MTT assay; format: functional, cell-based
How it was run: (§1)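 Exponentially growing cells resuspended in growth medium with serial drug dilutions; viability read by MTT after 96 h at 37 °C, with untreated controls allowed at least three rounds of multiplication. IC50 is the concentration cutting proliferation by 50%, mean ± SD of three independent determinations. Haematological lines were grown in RPMI-1640 with 10% FCS and antibiotics. Solid-tumour lines were grown in their own media with 10% FCS.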

HepG2 = experiment: Antiproliferative activity against human HepG2 cells by MTT assay; format: functional, cell-based; how it was run: as §1
SK-MEL-28 = experiment: Antiproliferative activity against human SK-MEL-28 cells by MTT assay; format: functional, cell-based; how it was run: as §1
WIL2-NS = experiment: Antiproliferative activity against human WIL-2NS cells by MTT assay; format: functional, cell-based; how it was run: as §1
MCF7 [1] = experiment: Antiproliferative activity against human MCF7 cells by MTT assay; format: functional, cell-based; how it was run: as §1
DU-145 = experiment: Antiproliferative activity against human DU145 cells by MTT assay; format: functional, cell-based; how it was run: as §1
CCRF-SB = experiment: Antiproliferative activity against human CCRF-SB cells by MTT assay; format: functional, cell-based; how it was run: as §1
MT4 = experiment: Antiproliferative activity against human MT4 cells by MTT assay; format: functional, cell-based; how it was run: as §1
[2] = Antiproliferative activity against human CRL7065 cells by MTT assay; format: functional, cell-based; settings: CRL-7065; how it was run: as §1
SK-MES-1 = experiment: Antiproliferative activity against human SKMES1 cells by MTT assay; format: functional, cell-based; how it was run: as §1
MCF7 [3] = experiment: Cell cycle arrest in MCF7 cells by accumulation at GO/G1 phase at 10 uM after 24hrs; format: functional, Homo sapiens
How it was run: (§2)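 MCF-7 cells grown in DMEM with 2 mM L-glutamine and 10% heat-inactivated FBS, seeded at 5×10^5 cells/well. After 24 h they were exposed to compound at 10 µM for 24 h. Cells plus supernatant were collected, stained with Nicoletti reagent and DNA content read by flow cytometry (FL2, linear amplification). Phase distribution was modelled from the histograms.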

MCF7 [4] = experiment: Increase in p21/WAF1 expression level in MCF7 cells at 10 uM after 24 hrs; format: functional, cell-based; settings: Homo sapiens, TDE = time-dependent effect
How it was run: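 MCF-7 cells plated at 5×10^5 per 6-cm plate the day before were treated at 10 µM for various times. Lysates were made by freeze-thaw in Tris-HCl buffer with protease and phosphatase inhibitors. 30 µg protein was run on 10% SDS-PAGE and transferred to nitrocellulose. Blots were probed overnight at 4 °C with anti-p21 monoclonal (1:200), then a secondary antibody, and detected by ECL; three experiments.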

MCF7 [5] = experiment: Cell cycle arrest in MCF7 cells by accumulation at S phase at 10 uM after 24 hrs; format: functional, Homo sapiens; how it was run: as §2
MCF7 [6] = experiment: Cell cycle arrest in MCF7 cells by accumulation at G2/M phase at 10 uM after 24 hrs; format: functional, Homo sapiens; how it was run: as §2
MCF7 [7] = experiment: Induction of apoptosis in human MCF7 cells up to 50 uM after 24 hrs by propidium iodide satining assay; format: functional, cell-based
How it was run: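 MCF-7 cells treated at 10–50 µM for 24 h were washed in PBS. They were resuspended in 0.1% sodium citrate, 0.1% Triton X-100 and 50 µg/mL propidium iodide, then kept 30 min at 4 °C in the dark. Nuclei were read by flow cytometry on a log scale with debris gated out. The % hypodiploid nuclei is from three experiments in triplicate.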

| SMILES | IC50 (CCRF-CEM) | IC50 (HepG2) | IC50 (SK-MEL-28) | IC50 (MCF7 [1]) | IC50 (DU-145) | IC50 (CCRF-SB) | IC50 (SK-MES-1) | IC50 (WIL2-NS) | IC50 (MT4) | IC50 [2] | Activity (MCF7 [3]) | Activity (MCF7 [4]) | Activity (MCF7 [5]) | Activity (MCF7 [6]) | Activity (MCF7 [7]) |
| --- | --- | --- | --- | --- | --- | --- | --- | --- | --- | --- | --- | --- | --- | --- | --- |
| Cc1cccc(-c2cc(CN3CC4CCC(C3)N4Cc3ccnc(-c4cccc(C)c4)c3)ccn2)c1 | 18 µM | 41 µM | 15 µM | 24 µM | 34 µM | 18 µM | 18 µM | 25 µM | > 100 µM | > 100 µM | – | – | – | – | – |
| c1ccc(-c2cccc(CN3CC4CCC(C3)N4Cc3cccc(-c4ccccc4)c3)c2)cc1 | 12 µM | 38 µM | 15 µM | 25 µM | 14 µM | 10 µM | 10 µM | 12 µM | – | 41 µM | – | – | – | – | – |
| COc1cccc(-c2cc(CN3CC4CCC(C3)N4Cc3ccnc(-c4cccc(OC)c4)c3)ccn2)c1 | 11 µM | 15 µM | 8 µM | 15 µM | 9 µM | 12 µM | 8 µM | 13 µM | – | > 100 µM | – | – | – | – | – |
| CC[C@@]1(O)C(=O)OCc2c1cc1n(c2=O)Cc2cc3ccccc3nc2-1 [CAMPTOTHECIN] | 0.003 µM | 0.03 µM | 0.04 µM | 0.04 µM | 0.01 µM | 0.003 µM | 0.01 µM | 0.005 µM | 0.004 µM | 0.5 µM | – | – | – | – | – |
| O=[N+]([O-])c1ccc(-c2cc(CN3CC4CCC(C3)N4Cc3ccnc(-c4ccc([N+](=O)[O-])cc4)c3)ccn2)cc1 | 91 µM | > 100 µM | > 100 µM | > 100 µM | > 100 µM | > 100 µM | > 100 µM | > 100 µM | – | > 100 µM | – | – | – | – | – |
| CC(=O)Nc1cccc(-c2cc(CN3CC4CCC(C3)N4Cc3ccnc(-c4cccc(NC(C)=O)c4)c3)ccn2)c1 | 16 µM | 43 µM | 34 µM | 23 µM | 24 µM | 17 µM | 33 µM | 25 µM | > 100 µM | > 100 µM | – | – | – | – | – |
| O=[N+]([O-])c1cccc(-c2cc(CN3CC4CCC(C3)N4Cc3ccnc(-c4cccc([N+](=O)[O-])c4)c3)ccn2)c1 | 36 µM | 41 µM | 31 µM | 68 µM | 85 µM | 27 µM | 30 µM | 63 µM | – | > 100 µM | – | – | – | – | – |
| c1ccc2c(CN3CC4CCC(C3)N4Cc3cccc4ccccc34)cccc2c1 | 8 µM | 18 µM | 13 µM | 11 µM | 80 µM | 7 µM | 17 µM | 7 µM | – | 20 µM | – | – | – | – | – |
| Oc1cccc(-c2cc(CN3CC4CCC(C3)N4Cc3ccnc(-c4cccc(O)c4)c3)ccn2)c1 | 14 µM | > 100 µM | > 100 µM | > 100 µM | > 100 µM | 16 µM | > 100 µM | 28 µM | – | > 100 µM | – | – | – | – | – |
| Oc1ccc(-c2cc(CN3CC4CCC(C3)N4Cc3ccnc(-c4ccc(O)cc4)c3)ccn2)cc1 | 15 µM | 13 µM | 19 µM | 25 µM | 15 µM | 12 µM | 23 µM | 18 µM | – | 80 µM | – | – | – | – | – |
| c1ccc(CN2CC3CCC(C2)N3Cc2ccccc2)cc1 | 46 µM | > 100 µM | > 100 µM | > 100 µM | > 100 µM | 81 µM | > 100 µM | 60 µM | > 100 µM | > 100 µM | – | – | – | – | – |
| CC(=O)Nc1ccc(-c2cc(CN3CC4CCC(C3)N4Cc3ccnc(-c4ccc(NC(C)=O)cc4)c3)ccn2)cc1 | 19 µM | 30 µM | 20 µM | 43 µM | 42 µM | 25 µM | 22 µM | 30 µM | 18 µM | > 100 µM | – | – | – | – | – |
| O=C1C2CCC(N2)C(=O)N1Cc1ccccc1 | 85 µM | 92 µM | 96 µM | 86 µM | 87 µM | 88 µM | 81 µM | > 100 µM | > 100 µM | > 100 µM | – | – | – | – | – |
| c1ccc(CN2CC3CCC(C2)N3)cc1 | > 100 µM | > 100 µM | > 100 µM | > 100 µM | > 100 µM | > 100 µM | > 100 µM | > 100 µM | > 100 µM | > 100 µM | – | – | – | – | – |

The next lines start with results.

| IC50 (CCRF-CEM) | IC50 (HepG2) | IC50 (SK-MEL-28) | IC50 (MCF7 [1]) | IC50 (DU-145) | IC50 (CCRF-SB) | IC50 (SK-MES-1) | SMILES | IC50 (WIL2-NS) | IC50 (MT4) | IC50 [2] | Activity (MCF7 [3]) | Activity (MCF7 [4]) | Activity (MCF7 [5]) | Activity (MCF7 [6]) | Activity (MCF7 [7]) |
| --- | --- | --- | --- | --- | --- | --- | --- | --- | --- | --- | --- | --- | --- | --- | --- |
| 1 µM | 8 µM | 15 µM | 3 µM | 2 µM | 1 µM | 58 µM | Sc1ncnc2nc[nH]c12 [MERCAPTOPURINE ANHYDROUS] | 3 µM | 0.1 µM | > 100 µM | – | – | – | – | – |
| 7 µM | 45 µM | 6 µM | 84 µM | 7 µM | 6 µM | 43 µM | c1ccc(-c2ccc(CN3CC4CCC(C3)N4Cc3ccc(-c4ccccc4)cc3)cc2)cc1 | 11 µM | > 100 µM | > 100 µM | – | – | – | – | – |
| 8 µM | 11 µM | 8 µM | 9 µM | 8 µM | 11 µM | 11 µM | c1ccc(-c2cc(CN3CC4CCC(C3)N4Cc3ccnc(-c4ccccc4)c3)ccn2)cc1 | 15 µM | 19 µM | > 100 µM | – | – | – | – | – |
| 8 µM | 7 µM | 7 µM | 7 µM | 7 µM | 12 µM | 8 µM | Cc1ccc(-c2cc(CN3CC4CCC(C3)N4Cc3ccnc(-c4ccc(C)cc4)c3)ccn2)cc1 | 26 µM | – | > 100 µM | – | – | – | – | – |
| 6 µM | 50 µM | 30 µM | 54 µM | 41 µM | 9 µM | 40 µM | c1ccc2c(c1)ccc1c(CN3CC4CCC(C3)N4Cc3cccc4c3ccc3ccccc34)cccc12 | 6 µM | – | 69 µM | – | – | – | – | – |
| 7 µM | 9 µM | 10 µM | 10 µM | 9 µM | 13 µM | 12 µM | Clc1ccc(-c2cc(CN3CC4CCC(C3)N4Cc3ccnc(-c4ccc(Cl)cc4)c3)ccn2)cc1 | 29 µM | – | > 100 µM | – | – | – | – | – |
| 3 µM | 3 µM | 2 µM | 6 µM | 2 µM | 5 µM | 3 µM | COc1ccc(-c2cc(CN3CC4CCC(C3)N4Cc3ccnc(-c4ccc(OC)cc4)c3)ccn2)cc1 | 6 µM | 4 µM | > 100 µM | – | – | – | – | – |
| 2 µM | 8 µM | 4 µM | 5 µM | 14 µM | 3 µM | 10 µM | COc1cc(-c2cc(CN3CC4CCC(C3)N4Cc3ccnc(-c4cc(OC)c(OC)c(OC)c4)c3)ccn2)cc(OC)c1OC | 3 µM | 2 µM | > 100 µM | 87% | tde | 4.6% | 7.5% | inactive |
